# Experiments:
# [1] = biological target: T1, zebrafish 12-LOX (zf12-LOX, Alox12) (Danio rerio, UniProt A0ACM8Q0F4); assay: UV-Vis lipoxygenase rate assay; format: biochemical
# T1 sequence (A0ACM8Q0F4 1-670): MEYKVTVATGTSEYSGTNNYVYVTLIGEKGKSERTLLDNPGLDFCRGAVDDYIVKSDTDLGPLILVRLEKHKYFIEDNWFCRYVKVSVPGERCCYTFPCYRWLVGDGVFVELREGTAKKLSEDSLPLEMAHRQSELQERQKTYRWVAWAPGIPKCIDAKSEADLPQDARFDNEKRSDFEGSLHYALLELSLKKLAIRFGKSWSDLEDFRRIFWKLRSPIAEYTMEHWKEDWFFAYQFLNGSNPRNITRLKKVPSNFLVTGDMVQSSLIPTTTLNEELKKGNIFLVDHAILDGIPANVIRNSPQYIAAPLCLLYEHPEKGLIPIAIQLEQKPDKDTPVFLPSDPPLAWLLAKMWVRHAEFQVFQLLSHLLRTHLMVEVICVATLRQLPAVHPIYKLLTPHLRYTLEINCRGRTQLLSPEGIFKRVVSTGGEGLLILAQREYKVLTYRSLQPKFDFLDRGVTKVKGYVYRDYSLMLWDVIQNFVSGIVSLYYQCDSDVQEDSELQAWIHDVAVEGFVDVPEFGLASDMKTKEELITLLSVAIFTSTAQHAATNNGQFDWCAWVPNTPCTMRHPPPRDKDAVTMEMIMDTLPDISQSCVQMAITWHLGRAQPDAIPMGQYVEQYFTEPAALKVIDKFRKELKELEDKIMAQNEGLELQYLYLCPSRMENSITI
# Outline: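 N-terminal 6xHis-tagged zf12-LOX, expressed from a pFastBac construct, purified on nickel-iminodiacetic acid agarose (>90% pure by SDS-PAGE). Reaction in 25 mM HEPES (pH 8.00), 0.01% Triton X-100, 10 μM arachidonic acid, run as a steady-state kinetic UV-Vis assay. Enzymatic rate measured at six inhibitor concentrations in triplicate; IC50 from a hyperbolic saturation curve fit of rate versus concentration.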
# [2] = biological target: T2, human 12-LOX (Human ALOX12) (Homo sapiens, UniProt P18054); assay: biochemical
# T2 sequence (P18054 1-663): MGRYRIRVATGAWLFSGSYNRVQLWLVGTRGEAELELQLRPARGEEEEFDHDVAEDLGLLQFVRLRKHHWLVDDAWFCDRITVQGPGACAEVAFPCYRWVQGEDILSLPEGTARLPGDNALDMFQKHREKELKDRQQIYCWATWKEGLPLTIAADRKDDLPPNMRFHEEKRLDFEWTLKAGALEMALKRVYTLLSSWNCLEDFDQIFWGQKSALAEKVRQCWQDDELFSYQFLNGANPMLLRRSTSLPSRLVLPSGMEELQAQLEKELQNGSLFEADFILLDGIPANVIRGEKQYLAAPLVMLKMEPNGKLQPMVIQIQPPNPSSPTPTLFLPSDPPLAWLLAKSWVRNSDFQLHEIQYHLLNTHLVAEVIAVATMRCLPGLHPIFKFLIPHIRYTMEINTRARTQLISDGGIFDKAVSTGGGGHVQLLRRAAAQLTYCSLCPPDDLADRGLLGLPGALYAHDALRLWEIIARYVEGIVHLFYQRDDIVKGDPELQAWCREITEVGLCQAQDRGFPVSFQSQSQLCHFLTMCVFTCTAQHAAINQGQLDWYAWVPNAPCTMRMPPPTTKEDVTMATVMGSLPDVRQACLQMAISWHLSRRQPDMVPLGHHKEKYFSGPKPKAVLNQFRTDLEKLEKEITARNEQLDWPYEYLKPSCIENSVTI
compound,measurement,setting,value
CNc1oc(-c2cccc3ccccc23)nc1C#N [ML351],IC50,[1],> 100 µM
same,IC50,[2],> 50 µM
